Assay results from ChEMBL document CHEMBL4622923, “Discovery of 4-Phenylpiperidine-2-Carboxamide Analogues as Serotonin 5-HT2C Receptor-Positive Allosteric Modulators with Enhanced Drug-like Properties” (J Med Chem, 2020).

Assays:
[1] = molecular target: 5-hydroxytryptamine receptor 1E (Homo sapiens) (UniProt P28566); test: Displacement of [3H]-5-HT from human 5HT1E stably expressed in HEK cell membranes at 10 uM incubated for 90 mins under dark condition by scintillation counting analysis relative to control
[2] = molecular target: 5-hydroxytryptamine receptor 3A (Homo sapiens) (UniProt P46098); test: Displacement of [3H]-LY278584 from human 5HT3R transiently expressed in HEKT cell membranes at 10 uM incubated for 90 mins under dark condition by scintillation counting analysis relative to control
[3] = molecular target: Mu-type opioid receptor (Homo sapiens) (UniProt P35372); test: Displacement of [3H]-DAMGO from human mu opioid receptor stably expressed in HEK cell membranes at 10 uM incubated for 90 mins under dark condition by scintillation counting analysis relative to control
[4] = molecular target: 5-hydroxytryptamine receptor 7 (Homo sapiens) (UniProt P34969); test: Displacement of [3H]-LSD from human 5HT7A stably expressed in HEK cell membranes at 10 uM incubated for 90 mins under dark condition by scintillation counting analysis relative to control
[5] = molecular target: Alpha-1D adrenergic receptor (Homo sapiens) (UniProt P25100); test: Displacement of [3H]-prazosin from human adrenergic alpha1D receptor at 10 uM incubated for 90 mins under dark condition by scintillation counting analysis relative to control
[6] = Volume of distribution at steady state in Sprague-Dawley rat at 20 mg/kg, po; format: ADME, organism-based; details: in vivo
Procedure, shortened: (§1)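 Male Sprague-Dawley rats, 200–250 g, n = 3/group, randomly assigned; dosed 10 mg/kg iv or 20 mg/kg po in 10% DMSO:90% HP-β-CD. Retro-orbital blood sampled predose and 0.08 (iv only), 0.25, 0.5, 1, 2, 4, 8, 24 h. Noncompartmental analysis; Cmax read directly from plasma concentration–time plot; mean ± SEM.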

[7] = molecular target: 5-hydroxytryptamine receptor 5A (Homo sapiens) (UniProt P47898); test: Displacement of [3H]-LSD from human 5HT5A expressed in Flp-In-CHO cell membranes at 10 uM incubated for 90 mins under dark condition by scintillation counting analysis relative to control
[8] = Fraction unbound in rat plasma; format: ADME, cell-free
Procedure, shortened: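 Free fraction measured in rat plasma.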

[9] = molecular target: GABA-A receptor; anion channel (Rattus norvegicus) (UniProt O09028+P15431+P18506+P18508+P19969+P20236+P23574+P23576+P28471+P28473+P30191+P62813+P63079+P63138+Q91ZM7+Q9ES14); test: Displacement of [3H]-muscimol from rat brain GABAA receptor at 10 uM incubated for 90 mins under dark condition by scintillation counting analysis relative to control
[10] = molecular target: D(1A) dopamine receptor (Homo sapiens) (UniProt P21728); test: Displacement of [3H]-SCH23390 from human dopamine D1 receptor transiently expressed in HEKT cell membranes at 10 uM incubated for 90 mins under dark condition by scintillation counting analysis relative to control
[11] = molecular target: D(4) dopamine receptor (Homo sapiens) (UniProt P21917); test: Displacement of [3H]-N-methylspiperone from human dopamine D4 receptor stably expressed in HEK cell membranes at 10 uM incubated for 90 mins under dark condition by scintillation counting analysis relative to control
[12] = Half life in rat liver microsomes at 10 uM in presence of NADPH; format: ADME, Microsome
[13] = molecular target: 5-hydroxytryptamine receptor 1D (Homo sapiens) (UniProt P28221); test: Displacement of [3H]-GR125743 from human 5HT1D transiently expressed in HEKT cell membranes at 10 uM incubated for 90 mins under dark condition by scintillation counting analysis relative to control
[14] = Apparent permeability across basolateral to apical side in MDCK-MDR1 cells; format: ADME, cell-based, Canis lupus familiaris; details: dog
CYP1A2 = CYP1A2 (Homo sapiens, UniProt P05177); test: Inhibition of CYP1A2 (unknown origin) at 10 uM relative to control; format: ADME
Procedure, shortened: (§2)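 Each CYP isoform inhibition assay run with test compound at 10 µM; reported as percent inhibition.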

[15] = molecular target: T1, 5-hydroxytryptamine receptor 2C (Homo sapiens) (UniProt P28335); test: Displacement of [3H]-mesulergine from human 5HT2C expressed in HEKT cell membranes at 10 uM incubated for 90 mins under dark condition by scintillation counting analysis relative to control
T1 sequence (whole entry): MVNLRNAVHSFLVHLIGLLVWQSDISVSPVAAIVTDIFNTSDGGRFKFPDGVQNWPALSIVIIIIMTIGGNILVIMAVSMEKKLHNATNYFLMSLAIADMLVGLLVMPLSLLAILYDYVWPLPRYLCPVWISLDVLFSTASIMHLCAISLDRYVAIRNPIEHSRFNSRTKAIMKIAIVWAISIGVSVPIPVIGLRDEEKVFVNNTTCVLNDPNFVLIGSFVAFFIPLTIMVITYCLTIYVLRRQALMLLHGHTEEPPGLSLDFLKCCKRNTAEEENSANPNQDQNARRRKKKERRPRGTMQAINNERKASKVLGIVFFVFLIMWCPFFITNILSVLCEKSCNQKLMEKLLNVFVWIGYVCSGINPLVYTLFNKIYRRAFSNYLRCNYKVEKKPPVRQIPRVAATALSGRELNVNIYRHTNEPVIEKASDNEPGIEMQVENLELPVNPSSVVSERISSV

[16] = molecular target: Sodium-dependent dopamine transporter (Homo sapiens) (UniProt Q01959); test: Displacement of [3H]-WIN35428 from human DAT expressed in HEK cell membranes at 10 uM incubated for 90 mins under dark condition by scintillation counting analysis relative to control
[17] = Cmax in Sprague-Dawley rat at 20 mg/kg, po; format: ADME, organism-based; set-up: dose 20 mg/kg, route oral; details: in vivo; procedure, shortened: as §1
[18] = molecular target: Sodium-dependent noradrenaline transporter (Homo sapiens, UniProt P23975); test: Displacement of [3H]-nisoxetine from human NET stably expressed in HEK cell membranes at 10 uM incubated for 90 mins under dark condition by scintillation counting analysis relative to control
[19] = molecular target: T2, 5-hydroxytryptamine receptor 2C (Homo sapiens, UniProt P28335); test: Agonist activity at human 5HT2CR expressed in CHO cells assessed as increase in intracellular calcium release at 1 nM incubated for 15 mins measured at 1 secs interval for 120 secs by calcium 4 dye based FLIPR assay relative to 5-HT; format: cell-based; details: 0.001 µM
T2 sequence (P28335 whole entry): T1 sequence (whole entry)
Procedure, shortened: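 h5-HT2CR (unedited INI isoform) stably expressed in CHO cells; cells plated ~24 h, serum-free medium 3 h, then Calcium 4 dye with 2.5 mM probenecid in Ca/Mg-free HBSS pH 7.4 for 60 min at 37°C plus 15 min at room temperature. Compound given alone, read for 15 min before 5-HT. Peak fluorescence is expressed relative to the 5-HT Emax. 4-6 biological replicates, each in triplicate.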

5-HT2B receptor = 5-HT2B receptor (Homo sapiens, UniProt P41595); test: Displacement of [3H]-LSD from human 5HT2B stably expressed in HEK cell membranes at 10 uM incubated for 90 mins under dark condition by scintillation counting analysis relative to control; details: membranes of HEK cells stably expressing human 5HT2B, probe [3H]-LSD
CYP2C9 = CYP2C9 (Homo sapiens, UniProt P11712); test: Inhibition of CYP2C9 (unknown origin) at 10 uM relative to control; format: ADME; procedure, shortened: as §2
[20] = AUC (0 to infinity) in Sprague-Dawley rat at 10 mg/kg, iv; format: ADME, organism-based; set-up: dose 10 mg/kg, route intravenous, time infinity; details: in vivo

Chain of Sodium-dependent dopamine transporter (Homo sapiens) (Q01959 whole entry): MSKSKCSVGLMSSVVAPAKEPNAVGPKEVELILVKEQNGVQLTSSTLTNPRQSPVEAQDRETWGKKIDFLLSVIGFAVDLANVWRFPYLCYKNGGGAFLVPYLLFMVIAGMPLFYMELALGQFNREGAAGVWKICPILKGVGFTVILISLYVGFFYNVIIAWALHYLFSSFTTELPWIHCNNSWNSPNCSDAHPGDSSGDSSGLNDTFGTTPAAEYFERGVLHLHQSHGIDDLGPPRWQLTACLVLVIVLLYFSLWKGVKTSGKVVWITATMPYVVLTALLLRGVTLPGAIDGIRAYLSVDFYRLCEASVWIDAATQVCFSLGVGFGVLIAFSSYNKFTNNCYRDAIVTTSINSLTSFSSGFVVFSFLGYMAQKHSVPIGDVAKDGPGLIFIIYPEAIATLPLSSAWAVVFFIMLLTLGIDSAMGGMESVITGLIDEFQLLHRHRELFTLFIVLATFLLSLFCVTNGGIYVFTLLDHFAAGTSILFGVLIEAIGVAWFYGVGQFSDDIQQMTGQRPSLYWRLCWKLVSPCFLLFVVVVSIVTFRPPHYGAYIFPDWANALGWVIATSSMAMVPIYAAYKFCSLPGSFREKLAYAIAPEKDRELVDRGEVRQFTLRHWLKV
Chain of Mu-type opioid receptor (Homo sapiens) (P35372 whole entry): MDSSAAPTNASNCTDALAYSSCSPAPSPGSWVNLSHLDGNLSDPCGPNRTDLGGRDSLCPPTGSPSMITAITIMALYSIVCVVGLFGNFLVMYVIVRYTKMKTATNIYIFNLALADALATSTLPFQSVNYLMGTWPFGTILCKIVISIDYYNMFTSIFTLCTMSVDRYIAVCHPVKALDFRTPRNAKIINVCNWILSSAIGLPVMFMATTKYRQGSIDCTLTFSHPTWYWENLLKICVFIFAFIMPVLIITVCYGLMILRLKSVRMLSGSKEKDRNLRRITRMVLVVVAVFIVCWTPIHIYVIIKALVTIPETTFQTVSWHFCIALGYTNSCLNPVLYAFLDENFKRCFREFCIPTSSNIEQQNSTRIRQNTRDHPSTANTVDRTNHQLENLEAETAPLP
Chain of 5-HT2B receptor (P41595 whole entry): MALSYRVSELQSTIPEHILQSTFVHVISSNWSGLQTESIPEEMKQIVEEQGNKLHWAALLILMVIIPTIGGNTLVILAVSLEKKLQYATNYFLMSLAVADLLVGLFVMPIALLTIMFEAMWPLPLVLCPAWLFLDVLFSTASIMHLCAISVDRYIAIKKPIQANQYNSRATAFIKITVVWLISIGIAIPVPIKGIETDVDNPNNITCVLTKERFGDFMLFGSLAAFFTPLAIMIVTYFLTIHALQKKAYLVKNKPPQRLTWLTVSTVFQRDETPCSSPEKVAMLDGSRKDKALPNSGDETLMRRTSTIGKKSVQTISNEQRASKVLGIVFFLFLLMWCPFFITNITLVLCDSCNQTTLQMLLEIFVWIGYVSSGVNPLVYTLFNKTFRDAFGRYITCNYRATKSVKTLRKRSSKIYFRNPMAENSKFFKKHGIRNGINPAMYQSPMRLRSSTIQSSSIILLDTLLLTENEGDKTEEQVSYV
Chain of CYP1A2 (P05177 whole entry, canonical isoform): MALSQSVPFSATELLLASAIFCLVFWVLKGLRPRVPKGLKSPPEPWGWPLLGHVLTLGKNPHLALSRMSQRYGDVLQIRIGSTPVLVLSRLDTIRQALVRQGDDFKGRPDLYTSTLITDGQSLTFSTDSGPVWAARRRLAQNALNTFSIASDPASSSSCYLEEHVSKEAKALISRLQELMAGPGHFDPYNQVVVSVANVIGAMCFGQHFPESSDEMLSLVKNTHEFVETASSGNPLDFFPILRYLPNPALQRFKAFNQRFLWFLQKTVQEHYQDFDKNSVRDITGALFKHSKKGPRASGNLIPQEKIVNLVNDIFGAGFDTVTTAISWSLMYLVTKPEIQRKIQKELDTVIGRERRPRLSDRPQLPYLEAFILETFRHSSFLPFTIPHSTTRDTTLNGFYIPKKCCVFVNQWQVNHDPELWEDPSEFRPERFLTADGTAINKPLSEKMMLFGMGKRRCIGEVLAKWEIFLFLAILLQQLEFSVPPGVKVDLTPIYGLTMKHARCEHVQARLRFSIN
Chain of 5-hydroxytryptamine receptor 1E (Homo sapiens) (P28566 whole entry): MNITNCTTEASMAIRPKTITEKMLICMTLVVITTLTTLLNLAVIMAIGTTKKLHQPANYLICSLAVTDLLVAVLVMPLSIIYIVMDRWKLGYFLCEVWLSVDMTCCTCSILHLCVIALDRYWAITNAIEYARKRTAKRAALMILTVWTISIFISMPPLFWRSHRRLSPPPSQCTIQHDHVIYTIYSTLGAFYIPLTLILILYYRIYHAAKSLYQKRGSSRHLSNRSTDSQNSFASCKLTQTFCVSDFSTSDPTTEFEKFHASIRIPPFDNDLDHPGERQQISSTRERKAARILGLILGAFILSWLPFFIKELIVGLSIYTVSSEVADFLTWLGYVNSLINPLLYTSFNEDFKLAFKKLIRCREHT
Chain of 5-hydroxytryptamine receptor 3A (Homo sapiens) (P46098 whole entry): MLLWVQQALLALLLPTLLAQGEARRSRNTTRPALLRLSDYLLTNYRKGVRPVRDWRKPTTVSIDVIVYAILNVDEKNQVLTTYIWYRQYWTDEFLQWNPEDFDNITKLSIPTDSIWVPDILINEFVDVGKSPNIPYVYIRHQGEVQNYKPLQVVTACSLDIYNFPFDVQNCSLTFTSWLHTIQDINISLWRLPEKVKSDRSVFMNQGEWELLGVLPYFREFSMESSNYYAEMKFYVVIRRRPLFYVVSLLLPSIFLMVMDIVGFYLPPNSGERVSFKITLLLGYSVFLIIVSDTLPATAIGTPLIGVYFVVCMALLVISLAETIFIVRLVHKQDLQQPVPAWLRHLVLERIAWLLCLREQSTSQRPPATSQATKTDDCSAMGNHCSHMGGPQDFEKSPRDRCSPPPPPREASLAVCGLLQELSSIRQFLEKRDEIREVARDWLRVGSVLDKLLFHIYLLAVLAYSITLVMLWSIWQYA
Chain of 5-hydroxytryptamine receptor 7 (Homo sapiens) (P34969 whole entry): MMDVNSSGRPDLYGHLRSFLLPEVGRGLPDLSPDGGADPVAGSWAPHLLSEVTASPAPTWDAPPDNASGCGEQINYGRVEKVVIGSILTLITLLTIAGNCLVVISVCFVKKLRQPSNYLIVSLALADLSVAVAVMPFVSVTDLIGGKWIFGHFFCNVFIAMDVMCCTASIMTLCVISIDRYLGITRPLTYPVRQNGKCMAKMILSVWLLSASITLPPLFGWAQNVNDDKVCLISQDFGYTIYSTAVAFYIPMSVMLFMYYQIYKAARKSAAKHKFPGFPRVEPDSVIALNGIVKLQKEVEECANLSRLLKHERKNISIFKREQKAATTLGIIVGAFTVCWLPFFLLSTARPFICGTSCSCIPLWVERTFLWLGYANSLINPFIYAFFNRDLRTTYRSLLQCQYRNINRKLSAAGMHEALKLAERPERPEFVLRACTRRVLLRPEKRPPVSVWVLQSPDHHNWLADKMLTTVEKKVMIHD
Chain of D(1A) dopamine receptor (Homo sapiens) (P21728 whole entry): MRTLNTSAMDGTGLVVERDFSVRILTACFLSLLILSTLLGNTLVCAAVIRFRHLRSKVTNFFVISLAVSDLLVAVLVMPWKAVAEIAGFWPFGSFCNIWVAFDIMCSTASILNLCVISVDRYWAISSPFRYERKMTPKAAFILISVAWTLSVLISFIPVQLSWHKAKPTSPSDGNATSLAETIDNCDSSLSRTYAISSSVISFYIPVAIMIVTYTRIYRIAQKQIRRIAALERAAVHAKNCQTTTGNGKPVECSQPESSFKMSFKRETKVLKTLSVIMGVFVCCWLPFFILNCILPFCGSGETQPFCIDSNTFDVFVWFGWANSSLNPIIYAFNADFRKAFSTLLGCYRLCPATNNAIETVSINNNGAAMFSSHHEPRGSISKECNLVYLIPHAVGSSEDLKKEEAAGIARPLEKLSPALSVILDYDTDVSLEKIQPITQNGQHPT
Chain of Alpha-1D adrenergic receptor (Homo sapiens) (P25100 whole entry): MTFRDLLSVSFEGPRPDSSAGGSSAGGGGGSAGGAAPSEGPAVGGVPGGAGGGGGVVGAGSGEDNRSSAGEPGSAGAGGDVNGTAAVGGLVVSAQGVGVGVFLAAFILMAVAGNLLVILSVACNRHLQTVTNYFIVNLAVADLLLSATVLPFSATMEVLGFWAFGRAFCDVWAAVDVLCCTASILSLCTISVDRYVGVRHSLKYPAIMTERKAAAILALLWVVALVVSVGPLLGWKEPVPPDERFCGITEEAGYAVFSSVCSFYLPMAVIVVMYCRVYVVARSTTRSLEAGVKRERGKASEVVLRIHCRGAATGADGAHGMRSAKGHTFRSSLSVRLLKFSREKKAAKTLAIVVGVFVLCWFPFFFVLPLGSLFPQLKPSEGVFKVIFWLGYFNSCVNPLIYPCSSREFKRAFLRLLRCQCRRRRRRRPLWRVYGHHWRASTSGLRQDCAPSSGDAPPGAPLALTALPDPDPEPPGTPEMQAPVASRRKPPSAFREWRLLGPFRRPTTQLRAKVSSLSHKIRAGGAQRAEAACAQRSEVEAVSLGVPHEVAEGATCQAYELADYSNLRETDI
Chain of 5-hydroxytryptamine receptor 1D (Homo sapiens) (P28221 whole entry): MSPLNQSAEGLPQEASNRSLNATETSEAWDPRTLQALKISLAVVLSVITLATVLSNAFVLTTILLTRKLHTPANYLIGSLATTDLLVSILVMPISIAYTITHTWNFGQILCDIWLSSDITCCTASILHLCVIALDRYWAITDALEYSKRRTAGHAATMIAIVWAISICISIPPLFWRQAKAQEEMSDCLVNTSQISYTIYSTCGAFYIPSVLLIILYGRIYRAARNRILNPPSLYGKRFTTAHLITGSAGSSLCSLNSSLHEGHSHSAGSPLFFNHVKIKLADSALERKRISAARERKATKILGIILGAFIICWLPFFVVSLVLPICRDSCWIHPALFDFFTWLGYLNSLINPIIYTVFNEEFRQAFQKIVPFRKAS

O=C(NC[C@H](O)CO)[C@@H]1C[C@H](c2ccccc2)CCN1 (mixture of isomers)
inhibition [1]: 6.3%
inhibition [2]: 22.3%
inhibition [3]: 23.3%
inhibition [4]: 2.2%
inhibition [5]: -4.8%
Vdss [6]: 70.6 L/kg
inhibition [7]: -4.3%
Fu [8]: 66%
inhibition [9]: 7%
inhibition [10]: 9.7%
inhibition [11]: -9.3%
t1/2 [12]: > 4 h
inhibition [13]: 15.3%
Papp [14]: 1.3 ×10⁻⁶ cm/s
inhibition at 10 µM (CYP1A2): 11.8%
inhibition [15]: 26.9%
inhibition [16]: 40.8%
Cmax [17]: 411.3 ng/mL
inhibition [18]: 74.4%
Activity [19]: Not Active
inhibition at 1.5 h, 10 µM (5-HT2B receptor): -7.2%
inhibition at 10 µM (CYP2C9): 0%
AUC [20]: 3065.6 ng·h/mL
